ChEMBL document CHEMBL3751721, “Development of acridine derivatives as selective Mycobacterium tuberculosis DNA gyrase inhibitors” (Bioorg Med Chem, 2016)
Values after ≈ are worked out from the molar mass of the structure shown. Active and inactive are the calls of the source. The calls are words filed in the database; no cut-off is given here.

Assays:
[1] = test system: Mycobacterium tuberculosis; assay: Inhibition of Mycobacterium tuberculosis DNA topoisomerase 1 assessed as DNA relaxation at 50 uM
[2] = test system: Mycobacterium tuberculosis; assay: Antimicrobial activity against Mycobacterium tuberculosis H37Rv ATCC 27294 after 28 days by alamar blue assay; format: functional; conditions: H37Rv ATCC 27294, 672 h
[3] = target: DNA gyrase (Pseudomonas aeruginosa) (UniProt P48372+Q9I7C2); assay: Inhibition of Pseudomonas aeruginosa DNA gyrase assessed as inhibition of DNA supercoiling; format: protein-complex assay
[4] = Inhibition of zebrafish ERG at 1 to 30 uM; parameters: species or system Danio rerio
Procedure, shortened: (§1)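 Zebrafish embryos from 2 female:3 male breeding, raised in E3 medium at 28 °C. Compound given at 1 to 30 µM in 0.1% DMSO vehicle, 20 µM terfenadine as reference, 4 h incubation. Embryos treated with tricaine, then 30 beats timed per atrium and ventricle. Rate = 1800/time(s) beats/min; AV ratio derived from these counts.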

[5] = target: DNA gyrase subunit A/DNA gyrase subunit B (Mycobacterium tuberculosis (strain ATCC 25618 / H37Rv), UniProt P9WG45+P9WG47); assay: Inhibition of Mycobacterium tuberculosis DNA gyrase assessed as inhibition of DNA supercoiling after 30 mins by electrophoresis
Sequence of DNA gyrase subunit A/DNA gyrase subunit B (P9WG45 whole entry): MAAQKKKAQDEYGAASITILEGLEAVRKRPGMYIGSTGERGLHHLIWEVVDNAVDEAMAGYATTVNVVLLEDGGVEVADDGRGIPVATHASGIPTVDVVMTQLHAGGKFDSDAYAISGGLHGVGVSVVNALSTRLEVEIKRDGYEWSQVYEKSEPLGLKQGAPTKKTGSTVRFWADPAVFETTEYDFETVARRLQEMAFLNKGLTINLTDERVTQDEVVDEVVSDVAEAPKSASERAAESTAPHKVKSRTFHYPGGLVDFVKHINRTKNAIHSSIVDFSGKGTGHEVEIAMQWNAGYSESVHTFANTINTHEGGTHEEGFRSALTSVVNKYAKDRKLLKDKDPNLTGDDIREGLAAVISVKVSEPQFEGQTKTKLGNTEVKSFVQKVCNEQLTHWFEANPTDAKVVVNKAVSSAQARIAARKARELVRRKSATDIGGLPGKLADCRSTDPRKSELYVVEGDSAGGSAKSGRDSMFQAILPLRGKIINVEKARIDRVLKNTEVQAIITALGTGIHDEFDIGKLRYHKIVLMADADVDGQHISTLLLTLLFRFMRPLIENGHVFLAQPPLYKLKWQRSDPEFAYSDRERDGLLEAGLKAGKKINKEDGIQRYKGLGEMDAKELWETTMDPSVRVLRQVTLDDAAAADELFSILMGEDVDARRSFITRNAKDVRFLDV
Sequence of DNA gyrase subunit A/DNA gyrase subunit B (P9WG47 whole entry): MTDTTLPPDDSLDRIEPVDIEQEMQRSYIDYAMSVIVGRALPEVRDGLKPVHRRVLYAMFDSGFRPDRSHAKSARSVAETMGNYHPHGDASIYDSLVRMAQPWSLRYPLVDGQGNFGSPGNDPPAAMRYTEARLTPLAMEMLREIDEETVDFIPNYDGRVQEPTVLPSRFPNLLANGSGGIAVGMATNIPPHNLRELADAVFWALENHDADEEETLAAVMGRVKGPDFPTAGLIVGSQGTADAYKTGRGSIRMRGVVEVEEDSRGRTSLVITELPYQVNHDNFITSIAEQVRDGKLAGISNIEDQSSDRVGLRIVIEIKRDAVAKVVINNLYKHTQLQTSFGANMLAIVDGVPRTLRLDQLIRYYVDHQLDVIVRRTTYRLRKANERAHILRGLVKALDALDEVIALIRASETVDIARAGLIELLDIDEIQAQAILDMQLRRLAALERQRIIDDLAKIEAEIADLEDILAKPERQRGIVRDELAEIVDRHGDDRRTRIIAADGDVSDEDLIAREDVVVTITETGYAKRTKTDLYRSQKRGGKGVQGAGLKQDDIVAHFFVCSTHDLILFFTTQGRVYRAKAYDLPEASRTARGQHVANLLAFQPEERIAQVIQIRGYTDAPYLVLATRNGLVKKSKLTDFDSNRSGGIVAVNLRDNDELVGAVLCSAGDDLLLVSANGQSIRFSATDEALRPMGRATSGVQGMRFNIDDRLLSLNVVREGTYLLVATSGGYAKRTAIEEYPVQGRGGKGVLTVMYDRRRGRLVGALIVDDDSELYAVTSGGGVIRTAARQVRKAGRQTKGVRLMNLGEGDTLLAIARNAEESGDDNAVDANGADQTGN

Escherichia coli = assay: Inhibition of Escherichia coli DNA gyrase assessed as inhibition of DNA supercoiling
[6] = target: DNA gyrase (Staphylococcus aureus) (UniProt P0A0K8+P20831); assay: Inhibition of Staphylococcus aureus DNA gyrase assessed as inhibition of DNA supercoiling; format: protein-complex assay
Sequence of DNA gyrase (Staphylococcus aureus) (P0A0K8 2-644 limits assumed): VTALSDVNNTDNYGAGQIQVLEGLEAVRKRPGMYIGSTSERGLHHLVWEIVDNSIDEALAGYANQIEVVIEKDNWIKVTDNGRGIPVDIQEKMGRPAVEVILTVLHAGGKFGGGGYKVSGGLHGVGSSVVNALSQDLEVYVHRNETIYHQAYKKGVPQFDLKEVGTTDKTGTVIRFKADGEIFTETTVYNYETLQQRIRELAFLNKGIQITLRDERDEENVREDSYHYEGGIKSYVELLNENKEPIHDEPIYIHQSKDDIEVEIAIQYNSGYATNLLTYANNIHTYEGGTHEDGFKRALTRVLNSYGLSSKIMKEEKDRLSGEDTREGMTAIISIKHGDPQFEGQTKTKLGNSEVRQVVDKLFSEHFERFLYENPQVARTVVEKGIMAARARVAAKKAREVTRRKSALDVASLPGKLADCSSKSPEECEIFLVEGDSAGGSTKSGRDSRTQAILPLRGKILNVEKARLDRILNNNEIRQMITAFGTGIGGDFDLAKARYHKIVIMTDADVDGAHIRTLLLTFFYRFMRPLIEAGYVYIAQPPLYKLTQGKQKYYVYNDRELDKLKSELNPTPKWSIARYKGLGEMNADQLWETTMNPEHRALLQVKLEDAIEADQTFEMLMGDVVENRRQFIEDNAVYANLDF
Sequence of DNA gyrase (Staphylococcus aureus) (P20831 whole entry partner): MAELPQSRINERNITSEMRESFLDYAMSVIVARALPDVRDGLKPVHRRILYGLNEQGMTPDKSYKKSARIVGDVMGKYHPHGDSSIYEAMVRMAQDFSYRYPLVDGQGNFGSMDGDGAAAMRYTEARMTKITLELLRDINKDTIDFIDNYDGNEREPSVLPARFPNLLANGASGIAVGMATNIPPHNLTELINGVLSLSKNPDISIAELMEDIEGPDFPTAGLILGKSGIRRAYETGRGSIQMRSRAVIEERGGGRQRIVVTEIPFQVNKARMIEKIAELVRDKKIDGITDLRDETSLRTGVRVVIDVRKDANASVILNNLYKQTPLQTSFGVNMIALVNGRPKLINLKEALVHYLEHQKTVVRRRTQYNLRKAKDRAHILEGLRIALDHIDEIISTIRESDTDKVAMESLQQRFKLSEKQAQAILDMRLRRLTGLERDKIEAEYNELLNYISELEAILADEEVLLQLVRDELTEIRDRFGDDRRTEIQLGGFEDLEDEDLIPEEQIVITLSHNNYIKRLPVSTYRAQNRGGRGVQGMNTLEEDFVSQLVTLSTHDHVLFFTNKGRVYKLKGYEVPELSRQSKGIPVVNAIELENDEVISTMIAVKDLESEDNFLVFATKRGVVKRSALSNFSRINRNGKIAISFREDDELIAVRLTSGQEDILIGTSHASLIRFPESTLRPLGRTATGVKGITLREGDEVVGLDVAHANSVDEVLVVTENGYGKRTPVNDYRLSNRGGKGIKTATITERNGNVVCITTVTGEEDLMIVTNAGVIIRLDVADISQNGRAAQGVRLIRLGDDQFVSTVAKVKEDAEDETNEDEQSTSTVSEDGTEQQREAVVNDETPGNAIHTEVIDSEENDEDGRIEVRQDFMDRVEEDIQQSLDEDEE

[7] = Cytotoxicity against mouse RAW264.7 cells assessed as inhibition of cell growth at 50 uM after 72 hrs by MTT assay; format: cell-based
Procedure, shortened: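 RAW 264.7 mouse macrophages exposed to compound at 50 µM for 72 h. Viability read by MTT conversion to formazan, reported as percent inhibition.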

[8] = Toxicity in zebrafish embryo assessed as heart rate at 30 uM; parameters: species or system Danio rerio; conditions: in vivo; procedure, shortened: as §1
[9] = target: DNA gyrase subunit B (Mycobacterium smegmatis) (UniProt P0C559); assay: Inhibition of Mycobacterium smegmatis GyrB by ATPase assay; conditions: Mycolicibacterium smegmatis
Sequence of DNA gyrase subunit B (Mycobacterium smegmatis) (P0C559 2-675 limits assumed): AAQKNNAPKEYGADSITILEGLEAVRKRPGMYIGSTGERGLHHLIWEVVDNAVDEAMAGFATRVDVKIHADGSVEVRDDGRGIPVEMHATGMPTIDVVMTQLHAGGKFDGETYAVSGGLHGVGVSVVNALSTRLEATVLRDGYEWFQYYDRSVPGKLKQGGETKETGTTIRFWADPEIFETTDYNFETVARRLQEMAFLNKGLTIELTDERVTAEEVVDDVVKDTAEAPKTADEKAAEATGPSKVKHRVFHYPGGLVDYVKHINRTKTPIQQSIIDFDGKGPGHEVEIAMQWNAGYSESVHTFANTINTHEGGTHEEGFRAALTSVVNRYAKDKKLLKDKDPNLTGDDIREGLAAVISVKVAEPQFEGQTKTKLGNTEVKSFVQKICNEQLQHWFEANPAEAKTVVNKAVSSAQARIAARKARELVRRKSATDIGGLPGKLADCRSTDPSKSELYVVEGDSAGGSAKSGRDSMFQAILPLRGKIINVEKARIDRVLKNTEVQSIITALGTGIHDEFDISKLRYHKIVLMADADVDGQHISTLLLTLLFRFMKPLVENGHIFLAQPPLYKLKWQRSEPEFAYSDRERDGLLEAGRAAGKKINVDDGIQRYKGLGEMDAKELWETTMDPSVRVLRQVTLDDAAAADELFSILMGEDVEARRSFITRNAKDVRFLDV

[10] = Toxicity in zebrafish embryo assessed as atrio-ventricular ratio at 30 uM; parameters: species or system Danio rerio; conditions: in vivo; procedure, shortened: as §1
[11] = Inhibition of Mycobacterium tuberculosis DNA topoisomerase 1

| Compound | inhibition [1] | MIC [2] [µM] | inhibition [3] | inhibition (INH) [4] | IC50 [5] [µM] | inhibition (Escherichia coli) | inhibition [6] | inhibition at 72 h, 50 µM [7] [%] | Activity [8] | inhibition [9] | Activity [10] | IC50 [11] [µM] |
| --- | --- | --- | --- | --- | --- | --- | --- | --- | --- | --- | --- | --- |
| Cc1ccc2nc3ccccc3c(Nc3ccc(NS(=O)(=O)c4ccc(Cl)cc4)cc3)c2c1 | inactive | 6.59 (≈ 3.12 µg/mL) | inactive | Not Active | 5.21 | inactive | inactive | 11.8 | Non-toxic | inactive | Non-toxic |  |
| Cc1ccc(S(=O)(=O)Nc2ccc(Nc3c4ccccc4nc4ccccc34)cc2)cc1 | inactive | 28.4 (≈ 12.5 µg/mL) | inactive |  | 9.3 | inactive | inactive | 28.4 |  | inactive |  |  |
| Cc1ccc2nc3ccccc3c(Nc3ccc(NC(=O)Nc4ccccc4)cc3)c2c1 | inactive | 29.9 (≈ 12.5 µg/mL) | inactive |  | 22.1 | inactive | inactive | 24.8 |  | inactive |  |  |
| Cc1ccc(NC(=S)Nc2ccc(Nc3c4ccccc4nc4ccc(C)cc34)cc2)cc1 | inactive | 55.7 (≈ 25 µg/mL) | inactive |  | 26.9 | inactive | inactive | 35 |  | inactive |  |  |
| O=[N+]([O-])c1ccc(S(=O)(=O)Nc2ccc(Nc3c4ccccc4nc4ccccc34)cc2)cc1 | inactive | 24.6 (≈ 11.6 µg/mL) | inactive |  | 22.4 | inactive | inactive | 34.1 |  | inactive |  |  |
| Cc1ccc(NC(=S)Nc2ccc(Nc3c4ccccc4nc4ccccc34)cc2)cc1 | inactive | > 57.5 | inactive |  | 31.1 | inactive | inactive | 27.4 |  | inactive |  |  |
| Cc1ccc(NC(=O)Nc2ccc(Nc3c4ccccc4nc4ccc(C)cc34)cc2)cc1 | inactive | 57.8 (≈ 25 µg/mL) | inactive |  | 29.6 | inactive | inactive | 43.1 |  | inactive |  |  |
| Cc1ccc2nc3ccccc3c(Nc3ccc(NC(=S)Nc4ccccc4)cc3)c2c1 | inactive | 7.2 (≈ 3.13 µg/mL) | inactive |  | 6.3 | inactive | inactive | 10.8 |  | inactive |  |  |
| O=C(Nc1ccc(Nc2c3ccccc3nc3ccccc23)cc1)Nc1ccc([N+](=O)[O-])cc1 | inactive | 27.8 (≈ 12.5 µg/mL) | inactive |  | 26.8 | inactive | inactive | 19.2 |  | inactive |  |  |
| Cc1ccc2nc3ccccc3c(Nc3ccc(NC(=O)Nc4ccc(Cl)cc4)cc3)c2c1 | inactive | 27.6 (≈ 12.5 µg/mL) | inactive |  | 11.4 | inactive | inactive | 25.9 |  | inactive |  |  |
| COc1cc(NS(C)(=O)=O)ccc1Nc1c2ccccc2nc2ccccc12 [AMSACRINE] |  |  |  |  |  |  |  |  |  |  |  | 10 |
| Cc1ccc2nc3ccccc3c(Nc3ccc(NS(=O)(=O)c4ccc([N+](=O)[O-])cc4)cc3)c2c1 | inactive | 12.9 (≈ 6.25 µg/mL) | inactive |  | 8.34 | inactive | inactive | 27 |  | inactive |  |  |
| O=C(Nc1ccccc1)Nc1ccc(Nc2c3ccccc3nc3ccc(Cl)cc23)cc1 | inactive | 28.5 (≈ 12.5 µg/mL) | inactive |  | 23.6 | inactive | inactive | 27.7 |  | inactive |  |  |
| O=S(=O)(Nc1ccc(Nc2c3ccccc3nc3ccc(Cl)cc23)cc1)c1ccccc1 | inactive | 27.2 (≈ 12.5 µg/mL) | inactive |  | 9.2 | inactive | inactive | 14.5 |  | inactive |  |  |
| Cc1ccc2nc3ccccc3c(Nc3ccc(NC(=S)Nc4ccc(Cl)cc4)cc3)c2c1 | inactive | 26.7 (≈ 12.5 µg/mL) | inactive |  | 11.2 | inactive | inactive | 26 |  | inactive |  |  |
| Cc1ccc2nc3ccccc3c(Nc3ccc(NC(=O)Nc4ccc([N+](=O)[O-])cc4)cc3)c2c1 | inactive | 13.5 (≈ 6.25 µg/mL) | inactive |  | 7.4 | inactive | inactive | 33.9 |  | inactive |  |  |
| Cc1ccc(NC(=S)Nc2ccc(Nc3c4ccccc4nc4ccc(Cl)cc34)cc2)cc1 | inactive | > 53.3 | inactive |  | 33.9 | inactive | inactive | 25.5 |  | inactive |  |  |
| Cc1ccc(NC(=O)Nc2ccc(Nc3c4ccccc4nc4ccccc34)cc2)cc1 | inactive | 14.9 (≈ 6.25 µg/mL) | inactive |  | 13.1 | inactive | inactive | 18.4 |  | inactive |  |  |
| S=C(Nc1ccc(Cl)cc1)Nc1ccc(Nc2c3ccccc3nc3ccccc23)cc1 | inactive | 13.7 (≈ 6.25 µg/mL) | inactive |  | 8.4 | inactive | inactive | 12.5 |  | inactive |  |  |
| S=C(Nc1ccccc1)Nc1ccc(Nc2c3ccccc3nc3ccccc23)cc1 | inactive | 14.9 (≈ 6.25 µg/mL) | inactive |  | 8.2 | inactive | inactive | 29.2 |  | inactive |  |  |
| O=C(Nc1ccccc1)Nc1ccc(Nc2c3ccccc3nc3ccccc23)cc1 | inactive | > 61.8 | inactive |  | 32.6 | inactive | inactive | 30.4 |  | inactive |  |  |
| O=S(=O)(Nc1ccc(Nc2c3ccccc3nc3ccc(Cl)cc23)cc1)c1ccc(Cl)cc1 | inactive | 25.1 (≈ 12.4 µg/mL) | inactive |  | 12.4 | inactive | inactive | 14.2 |  | inactive |  |  |
| O=S(=O)(Nc1ccc(Nc2c3ccccc3nc3ccccc23)cc1)c1ccccc1 | inactive | 14.7 (≈ 6.25 µg/mL) | inactive |  | 15.1 | inactive | inactive | 42.1 |  | inactive |  |  |
| Cc1ccc2nc3ccccc3c(Nc3ccc(NC(=S)Nc4ccc([N+](=O)[O-])cc4)cc3)c2c1 | inactive | > 52.1 | inactive |  | 24.8 | inactive | inactive | 28.8 |  | inactive |  |  |
| O=C(Nc1ccc(Nc2c3ccccc3nc3ccc(Cl)cc23)cc1)Nc1ccc([N+](=O)[O-])cc1 | inactive | 6.46 (≈ 3.13 µg/mL) | inactive |  | 7.3 | inactive | inactive | 45.9 |  | inactive |  |  |
| O=S(=O)(Nc1ccc(Nc2c3ccccc3nc3ccccc23)cc1)c1ccc(Cl)cc1 | inactive | 27.2 (≈ 12.5 µg/mL) | inactive |  | 23.8 | inactive | inactive | 34.2 |  | inactive |  |  |
| O=[N+]([O-])c1ccc(S(=O)(=O)Nc2ccc(Nc3c4ccccc4nc4ccc(Cl)cc34)cc2)cc1 | inactive | 24.8 (≈ 12.5 µg/mL) | inactive |  | 8.1 | inactive | inactive | 30.4 |  | inactive |  |  |
